Experimental data taken from ChEMBL document CHEMBL4052643, “Development of molecular tools based on the dopamine D3 receptor ligand FAUC 329 showing inhibiting effects on drug and food maintained behavior” (Bioorg Med Chem, 2017).
Calls of active or inactive are those of the source. The rule behind the calls is not given here.

Tests used:
D(1A) dopamine receptor = D(1A) dopamine receptor (Homo sapiens, UniProt P21728); experiment: Displacement of […] from human D1 receptor expressed in HEK293T cell membranes; parameters: species or system HEK-293T
Chain of D(1A) dopamine receptor (P21728 whole entry): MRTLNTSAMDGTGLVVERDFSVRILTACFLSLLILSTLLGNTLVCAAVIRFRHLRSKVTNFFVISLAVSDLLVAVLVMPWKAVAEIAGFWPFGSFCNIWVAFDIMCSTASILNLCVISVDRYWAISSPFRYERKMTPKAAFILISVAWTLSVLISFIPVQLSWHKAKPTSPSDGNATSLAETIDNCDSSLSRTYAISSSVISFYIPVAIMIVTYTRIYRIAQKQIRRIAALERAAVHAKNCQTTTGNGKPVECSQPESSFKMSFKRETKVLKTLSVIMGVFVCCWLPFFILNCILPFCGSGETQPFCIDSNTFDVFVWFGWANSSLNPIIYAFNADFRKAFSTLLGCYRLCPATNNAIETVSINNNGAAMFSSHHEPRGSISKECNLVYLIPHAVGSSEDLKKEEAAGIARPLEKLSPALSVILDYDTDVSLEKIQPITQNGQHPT

D(1B) dopamine receptor = D(1B) dopamine receptor (Homo sapiens, UniProt P21918); experiment: Displacement of […] from human D5 receptor expressed in HEK293T cell membranes; parameters: species or system HEK-293T
Chain of D(1B) dopamine receptor (P21918 whole entry): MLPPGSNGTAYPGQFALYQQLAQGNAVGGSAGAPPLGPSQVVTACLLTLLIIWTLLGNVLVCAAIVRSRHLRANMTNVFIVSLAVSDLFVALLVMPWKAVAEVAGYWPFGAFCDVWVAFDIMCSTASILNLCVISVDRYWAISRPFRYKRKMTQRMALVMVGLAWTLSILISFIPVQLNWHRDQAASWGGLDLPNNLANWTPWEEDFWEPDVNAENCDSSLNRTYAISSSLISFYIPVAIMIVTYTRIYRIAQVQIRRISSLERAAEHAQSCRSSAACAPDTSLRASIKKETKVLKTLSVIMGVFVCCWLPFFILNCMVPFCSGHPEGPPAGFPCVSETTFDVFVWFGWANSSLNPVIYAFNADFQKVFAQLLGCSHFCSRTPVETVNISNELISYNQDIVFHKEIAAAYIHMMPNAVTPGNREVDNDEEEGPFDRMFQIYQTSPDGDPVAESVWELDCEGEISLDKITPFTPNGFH

D(2) dopamine receptor [1] = target: T1, D(2) dopamine receptor (Homo sapiens, UniProt P14416); experiment: Displacement of [3H]spiperone from human D2-long receptor expressed in CHO cell membranes
T1 sequence (P14416 whole entry): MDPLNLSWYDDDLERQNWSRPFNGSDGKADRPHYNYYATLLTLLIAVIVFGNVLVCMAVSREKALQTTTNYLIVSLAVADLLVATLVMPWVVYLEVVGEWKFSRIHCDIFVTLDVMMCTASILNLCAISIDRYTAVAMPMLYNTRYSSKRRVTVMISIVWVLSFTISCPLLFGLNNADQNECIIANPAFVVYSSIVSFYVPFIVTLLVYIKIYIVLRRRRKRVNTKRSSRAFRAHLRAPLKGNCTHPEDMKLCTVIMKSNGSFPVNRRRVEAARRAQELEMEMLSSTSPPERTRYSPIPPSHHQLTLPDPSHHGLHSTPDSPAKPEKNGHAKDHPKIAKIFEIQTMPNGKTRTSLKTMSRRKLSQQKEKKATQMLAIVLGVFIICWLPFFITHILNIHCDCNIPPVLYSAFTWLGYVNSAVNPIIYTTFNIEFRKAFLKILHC

D(2) dopamine receptor [2] = target: T1, D(2) dopamine receptor; experiment: Displacement of [3H]spiperone from human D2-short receptor expressed in CHO cell membranes
D(3) dopamine receptor = D(3) dopamine receptor (Homo sapiens, UniProt P35462); experiment: Displacement of [3H]spiperone from human D3 receptor expressed in CHO cell membranes
Chain of D(3) dopamine receptor (P35462 whole entry): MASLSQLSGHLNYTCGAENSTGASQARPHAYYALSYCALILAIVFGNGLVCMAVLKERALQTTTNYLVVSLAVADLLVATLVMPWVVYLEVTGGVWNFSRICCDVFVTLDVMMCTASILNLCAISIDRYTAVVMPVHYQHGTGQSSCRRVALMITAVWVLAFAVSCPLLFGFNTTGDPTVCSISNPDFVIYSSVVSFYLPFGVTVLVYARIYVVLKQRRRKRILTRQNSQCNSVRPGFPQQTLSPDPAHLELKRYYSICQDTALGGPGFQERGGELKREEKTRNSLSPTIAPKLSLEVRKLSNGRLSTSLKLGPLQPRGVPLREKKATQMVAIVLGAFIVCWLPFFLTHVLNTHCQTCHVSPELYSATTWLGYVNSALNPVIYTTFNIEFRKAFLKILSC

D(4) dopamine receptor = target: T2, D(4) dopamine receptor (Homo sapiens, UniProt P21917); experiment: Displacement of [3H]spiperone from human D4 receptor expressed in CHO cell membranes
T2 sequence (P21917 whole entry): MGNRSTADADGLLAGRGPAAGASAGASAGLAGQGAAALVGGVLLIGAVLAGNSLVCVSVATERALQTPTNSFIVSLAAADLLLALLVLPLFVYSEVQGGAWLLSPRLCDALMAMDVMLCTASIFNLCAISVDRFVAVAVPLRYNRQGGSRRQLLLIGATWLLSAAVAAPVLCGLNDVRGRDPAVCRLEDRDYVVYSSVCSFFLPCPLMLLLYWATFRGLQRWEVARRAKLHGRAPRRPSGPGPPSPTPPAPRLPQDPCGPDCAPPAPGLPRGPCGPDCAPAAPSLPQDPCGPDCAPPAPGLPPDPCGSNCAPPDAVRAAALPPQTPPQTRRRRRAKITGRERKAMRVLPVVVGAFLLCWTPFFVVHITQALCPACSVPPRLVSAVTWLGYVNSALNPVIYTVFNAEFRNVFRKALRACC

[3] = Displacement of […] from porcine cerebral cortex 5-HT1A receptor; parameters: species or system Sus scrofa
[4] = target: 5-hydroxytryptamine receptor 2A (Homo sapiens, UniProt P28223); experiment: Displacement of [3H]ketanserin from human 5-HT2A receptor expressed in HEK293T cell membranes; parameters: species or system HEK-293T
Chain of 5-hydroxytryptamine receptor 2A (P28223 whole entry): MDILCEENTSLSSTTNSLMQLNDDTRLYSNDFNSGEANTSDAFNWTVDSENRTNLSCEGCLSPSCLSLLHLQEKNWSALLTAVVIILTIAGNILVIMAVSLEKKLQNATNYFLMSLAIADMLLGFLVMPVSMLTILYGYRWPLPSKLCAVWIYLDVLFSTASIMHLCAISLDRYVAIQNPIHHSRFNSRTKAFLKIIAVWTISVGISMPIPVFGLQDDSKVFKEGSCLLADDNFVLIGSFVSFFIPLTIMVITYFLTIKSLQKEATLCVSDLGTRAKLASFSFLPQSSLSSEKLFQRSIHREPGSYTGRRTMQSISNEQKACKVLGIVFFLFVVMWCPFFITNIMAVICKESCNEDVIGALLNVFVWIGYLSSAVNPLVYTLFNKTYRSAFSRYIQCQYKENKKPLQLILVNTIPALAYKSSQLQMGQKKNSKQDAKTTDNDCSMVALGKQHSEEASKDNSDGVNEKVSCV

[5] = Selectivity ratio of Ki for porcine cerebral cortex 5-HT1A receptor to Ki for human D3 receptor expressed in CHO cell membranes; assay type: cell-based
[6] = target: D(3) dopamine receptor (Rattus norvegicus) (UniProt P19020); experiment: Displacement of BP897 from D3 receptor in rat brain islands of calleja at 5 MBq after 45 mins by phosphorus imaging based autoradiography; settings: 5 M, tested as the 18F-labelled form
Chain of D(3) dopamine receptor (Rattus norvegicus) (P19020 whole entry): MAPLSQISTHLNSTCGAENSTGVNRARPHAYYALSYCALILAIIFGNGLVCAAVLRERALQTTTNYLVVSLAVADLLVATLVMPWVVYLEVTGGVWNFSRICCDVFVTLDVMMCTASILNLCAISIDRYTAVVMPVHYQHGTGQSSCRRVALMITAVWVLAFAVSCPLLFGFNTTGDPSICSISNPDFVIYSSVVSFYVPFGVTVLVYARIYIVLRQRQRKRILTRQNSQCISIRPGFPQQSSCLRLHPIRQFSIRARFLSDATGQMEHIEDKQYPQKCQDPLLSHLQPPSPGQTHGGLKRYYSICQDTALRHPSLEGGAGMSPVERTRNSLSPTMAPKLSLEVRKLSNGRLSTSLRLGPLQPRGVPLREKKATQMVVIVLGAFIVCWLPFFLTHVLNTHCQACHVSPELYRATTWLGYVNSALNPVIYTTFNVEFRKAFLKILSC

[7] = target: D(3) dopamine receptor (Rattus norvegicus) (UniProt P19020); experiment: Displacement of BP897 from D3 receptor in rat brain lateral septum nuclei at 5 MBq after 45 mins by phosphorus imaging based autoradiography; settings: 5 M, tested as the 18F-labelled form
[8] = target: D(3) dopamine receptor (Rattus norvegicus) (UniProt P19020); experiment: Displacement of BP897 from D3 receptor in rat brain striatum at 5 MBq after 45 mins by phosphorus imaging based autoradiography; settings: 5 M, tested as the 18F-labelled form
[9] = target: D(3) dopamine receptor (Rattus norvegicus) (UniProt P19020); experiment: Displacement of BP897 from D3 receptor in rat brain cortex at 5 MBq after 45 mins by phosphorus imaging based autoradiography; settings: 5 M, tested as the 18F-labelled form
Homo sapiens [10] = species: Homo sapiens; experiment: Selectivity ratio of Ki for human D2-long receptor expressed in CHO cell membranes to Ki for human D3 receptor expressed in CHO cell membranes; assay type: cell-based
Homo sapiens [11] = species: Homo sapiens; experiment: Selectivity ratio of Ki for human D2-short receptor expressed in CHO cell membranes to Ki for human D3 receptor expressed in CHO cell membranes; assay type: cell-based
Brain = experiment: Drug uptake in rat brain at 10 to 15 MBq, iv after 40 mins by PET imaging method; assay type: ADME, organism-based; settings: in vivo
[12] = Drug uptake in rat pituitary gland at 10 to 15 MBq, iv after 40 mins pretreated with D3 ligand BP897 by PET imaging method; assay type: ADME, organism-based; settings: in vivo
Method in brief: (§1)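 In vivo PET scan of rats given the [¹⁸F]-labelled radioligand. Whole pituitary gland uptake measured at 40 min p.i. as %ID/g, with or without BP897 pretreatment.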

[13] = Drug uptake in rat brain calleja islands at 10 to 15 MBq, iv after 60 mins by phosphorus imaging based autoradiography; assay type: ADME, organism-based, Calleja island; settings: in vivo, 1 h
Method in brief: (§2)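 Rats injected with the [¹⁸F]-labelled radioligand, alone or co-injected with BP897. Coronal brain sections taken at 60 min p.i. for ex-vivo autoradiography and overlaid with HE-stained sections. Uptake expressed as region of interest-to-background ratio, with control animals compared against BP897 co-injected animals.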

[14] = Drug uptake in rat brain striatum at 10 to 15 MBq, iv after 60 mins by phosphorus imaging based autoradiography; assay type: ADME, organism-based; settings: in vivo, 1 h; method in brief: as §2
[15] = Drug uptake in rat brain ventricles at 10 to 15 MBq, iv after 60 mins by phosphorus imaging based autoradiography; assay type: ADME, organism-based, Brain ventricle; settings: in vivo, 1 h; method in brief: as §2
[16] = Drug uptake in rat brain ependyma cell layer at 10 to 15 MBq, iv after 60 mins by phosphorus imaging based autoradiography; assay type: ADME, organism-based; settings: in vivo, 1 h; method in brief: as §2
[17] = Drug uptake in rat brain plexus tissue at 10 to 15 MBq, iv after 60 mins by phosphorus imaging based autoradiography; assay type: ADME, organism-based; settings: in vivo, 1 h; method in brief: as §2
[18] = Drug uptake in rat brain ventricles at 10 to 15 MBq, iv after 40 mins by PET imaging method; assay type: ADME, organism-based, Brain ventricle; settings: in vivo
[19] = Drug uptake in rat pituitary gland at 10 to 15 MBq, iv after 40 mins by PET imaging method; assay type: ADME, organism-based; settings: in vivo; method in brief: as §1
Homo sapiens [20] = species: Homo sapiens; experiment: Selectivity ratio of Ki for human D1 receptor expressed in HEK293T cell membranes to Ki for human D3 receptor expressed in CHO cell membranes; assay type: cell-based
Homo sapiens [21] = species: Homo sapiens; experiment: Selectivity ratio of Ki for human D5 receptor expressed in HEK293T cell membranes to Ki for human D3 receptor expressed in CHO cell membranes; assay type: cell-based
Homo sapiens [22] = species: Homo sapiens; experiment: Selectivity ratio of Ki for human D4 receptor expressed in CHO cell membranes to Ki for human D3 receptor expressed in CHO cell membranes; assay type: cell-based
Homo sapiens [23] = species: Homo sapiens; experiment: Selectivity ratio of Ki for human 5-HT2A receptor expressed in HEK293T cell membranes to Ki for human D3 receptor expressed in CHO cell membranes; assay type: cell-based
Rhesus monkey [24] = experiment: Reduction in food reinforcement-maintained behavior in monkey at 0.18 to 0.32 mg/kg, im administered as single dose 15 mins prior to food reinforcement during first component of session relative to control; assay type: functional, Macaca mulatta; parameters: scale not given: the % may be the effect or the level left; settings: in the assay text read “0.32 mg/kg” for “0.18 to 0.32 mg/kg”
Method in brief: (§3)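 Male rhesus monkeys trained to respond for cocaine and food under daily 2 h FR30 sessions. Sessions ran in order: food 1, a 100-min i.v. cocaine (or saline) component, then food 2. Saline pretreatment served as baseline. Values are mean ± S.E.M. of four experiments, with significance by two-tailed t-test (p < 0.05).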

Rhesus monkey [25] = experiment: Reduction in cocaine-maintained responding in monkey at 0.18 to 0.32 mg/kg, im administered as single dose 15 mins prior to self administration of 0.003 mg/kg, iv per injection of cocaine for 100 mins relative to control; assay type: functional, Macaca mulatta; parameters: scale not given: the % may be the effect or the level left; method in brief: as §3
Rhesus monkey [26] = experiment: Reduction in cocaine-maintained responding in monkey at 0.18 to 0.32 mg/kg, im administered as single dose 15 mins prior to self administration of 0.01 to 0.03 mg/kg, iv per injection of cocaine for 100 mins relative to control; assay type: functional, Macaca mulatta; parameters: scale not given: the % may be the effect or the level left; method in brief: as §3
Rhesus monkey [27] = experiment: Reduction in cocaine-maintained responding in monkey at 0.18 to 0.32 mg/kg, im administered as single dose 15 mins prior to self administration of 0.1 mg/kg, iv per injection of cocaine for 100 mins relative to control; assay type: functional, Macaca mulatta; parameters: scale not given: the % may be the effect or the level left; method in brief: as §3
Rhesus monkey [28] = experiment: Reduction in cocaine-maintained responding in monkey administered im 15 mins prior to self administration of 0.1 mg/kg, iv per injection of cocaine for 100 mins; assay type: functional, organism-based; settings: Macaca mulatta; method in brief: as §3
Rhesus monkey [29] = experiment: Reduction in food reinforcement-maintained behavior in monkey at 0.18 to 0.32 mg/kg, im administered as single dose 15 mins prior to food reinforcement during second component of session relative to control; assay type: functional, Macaca mulatta; parameters: scale not given: the % may be the effect or the level left; method in brief: as §3
[30] = tested as the 18F-labelled form

Row | Structure (SMILES) | Ki (D(1A) dopamine receptor) [µM] | Ki (D(1B) dopamine receptor) [µM] | Ki (D(2) dopamine receptor [1]) [µM] | Ki (D(2) dopamine receptor [2]) [µM] | Ki (D(3) dopamine receptor) [µM] | Ki (D(4) dopamine receptor) [µM] | Ki [3] [µM] | Ki [4] [µM] | other results
1 | CC(C)(C)c1nc(N2CCN(CCCCNC(=O)c3cc4ccccn4n3)CC2)cc(C(F)(F)F)n1 | 7.5 | 5.7 | 0.43 | 0.2 | 0.0012 | 4.7 | 9.8 | 2.7 | Ratio Ki [5]: 8000
2 | O=C(NCCCCN1CCN(c2ccccc2OCCF)CC1)c1cc2ccccn2n1 | 0.86 | 3.8 | 0.039 | 0.021 | 0.00031 | 0.16 | 0.0065 | 0.52 | inhibition [6]: Active; inhibition [7]: Active; inhibition [8]: Active; inhibition [9]: Active; Ratio Ki (Homo sapiens [10]; [30]): 130; Ratio Ki (Homo sapiens [11]; [30]): 68
3 | CN(C)C(=O)N[C@H]1CC[C@H](CCN2CCN(c3cccc(Cl)c3Cl)CC2)CC1 [CARIPRAZINE] | – | 7.9 | – | – | – | – | – | – | –
4 | O=C(NCCCCN1CCN(c2ccccc2OCC[18F])CC1)c1cc2ccccn2n1 | – | – | – | – | 0.00031 | – | – | – | Drug uptake (Brain): Active; Drug uptake [12]: Not Active; Drug uptake [13]: Not Active; Drug uptake [14]: Not Active; Drug uptake [15]: Active; Drug uptake [16]: Active; Drug uptake [17]: Active; Drug uptake [18]: Active; Drug uptake [19]: 0.394 % ID/g
5 | O=C(NCCCCN1CC[N+]2(CCOc3ccccc32)CC1)c1cc2ccccn2n1 | 5.7 | > 50 | 6.3 | 4.5 | 0.2 | > 10 | 0.9 | > 10 | –
6 | CC(C)(C)c1nc(N2CCN(CCCCNC(=O)c3cc4ccccc4s3)CC2)cc(C(F)(F)F)n1 | > 10 | > 10 | 4 | 2.7 | 0.0024 | > 10 | > 50 | 7.1 | Ratio Ki [5]: 1000 to 20000; Ratio Ki (Homo sapiens [20]): 1000 to 20000; Ratio Ki (Homo sapiens [21]): 1000 to 20000; Ratio Ki (Homo sapiens [10]): 1000 to 20000; Ratio Ki (Homo sapiens [11]): 1000 to 20000; Ratio Ki (Homo sapiens [22]): 1000 to 20000; Ratio Ki (Homo sapiens [23]): 1000 to 20000
7 | COc1ccccc1N1CCN(CCCCNC(=O)c2cc3ccccn3n2)CC1 | – | – | – | – | – | – | 0.01 | – | Activity (Rhesus monkey [24]): 30%; Activity (Rhesus monkey [25]): <25%; Activity (Rhesus monkey [26]): 70 - 75%; Activity (Rhesus monkey [27]): 45%; Activity (Rhesus monkey [28]): Dose-dependent effect; Activity (Rhesus monkey [29]): 80%
